According to ChEMBL document CHEMBL1132228, “Unique analogues of anandamide: arachidonyl ethers and carbamates and norarachidonyl carbamates and ureas” (J Med Chem, 1999):

Experiments:
Mus musculus [1] = experiment: The compound tested in vivo for inhibition of spontaneous activity(SA)at 30 mg/kg; format: functional; parameters: scale not given: the % may be the effect or the level left
In short: (§1)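 Mice dosed iv by tail vein in ethanol:emulphor:saline 1:1:18. Tail flick to heat measured at 4 min, with 2-4 s baseline and 10 s cut-off, expressed as %MPE. Same mice then placed in photocell cages; beam breaks counted over 10 min and expressed as % of control. 6 mice/dose. ED50 from probit versus log dose by least-squares regression.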

Mus musculus [2] = experiment: The compound tested in vivo for antinociception as measured by tail flick response(TF) activity at 30 mg/kg; format: functional; in short: as §1
Cannabinoid receptor 1 [3] = target: T1, Cannabinoid receptor 1 (Rattus norvegicus, UniProt P20272); experiment: The compound was tested for Ki value against rat whole brain P2 membrane preparation in presence of enzyme inhibitor PMSF.
T1 sequence (P20272 whole entry): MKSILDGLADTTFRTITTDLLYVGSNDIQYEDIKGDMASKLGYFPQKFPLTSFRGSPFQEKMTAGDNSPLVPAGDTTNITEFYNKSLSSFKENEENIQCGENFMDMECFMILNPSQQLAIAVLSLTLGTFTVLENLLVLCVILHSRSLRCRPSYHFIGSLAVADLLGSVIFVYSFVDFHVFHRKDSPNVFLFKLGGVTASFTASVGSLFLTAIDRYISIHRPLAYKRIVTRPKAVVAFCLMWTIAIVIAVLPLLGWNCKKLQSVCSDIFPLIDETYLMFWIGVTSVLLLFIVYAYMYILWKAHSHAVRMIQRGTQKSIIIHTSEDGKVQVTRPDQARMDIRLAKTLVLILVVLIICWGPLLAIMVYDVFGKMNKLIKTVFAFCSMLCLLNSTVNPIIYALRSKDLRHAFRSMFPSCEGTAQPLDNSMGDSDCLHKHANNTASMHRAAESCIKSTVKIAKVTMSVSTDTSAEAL
In short: (§2)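 Rat whole-brain P2 membranes (100-150 µg protein) incubated 1 h at 30 °C with 1 nM [3H]CP-55,940 and analogue at 1 nM-10 µM, with or without PMSF (50 µM). Buffer: 50 mM Tris-HCl, 1 mM EDTA, 3 mM MgCl2, 5 mg/mL BSA; ethanol ≤0.4%. Nonspecific binding with 1 µM CP-55,940. Stopped with ice-cold buffer, then rapid filtration on PEI-treated filters. Triplicates; 3-6 experiments; mean ± SE.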

Mus musculus [4] = experiment: The compound tested in vivo for ring immobility (RI); format: functional
In short: (§3)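 Separate mice dosed iv by tail vein in ethanol:emulphor:saline 1:1:18. Rectal temperature taken by thermistor probe before and 4 min after injection; the change was recorded. Mice then placed on a 5.5-cm ring 16 cm high; time motionless over 5 min was taken as % of 300 s. Immobility ED50 from probit-log dose regression.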

Mus musculus [5] = experiment: The compound tested in vivo for hypothermia as changes in rectal temperature (RT); format: functional; in short: as §3
Mus musculus [6] = experiment: The compound tested in vivo for antinociception as measured by tail flick response(TF); format: functional; in short: as §1
Mus musculus [7] = experiment: The compound tested in vivo for inhibition of spontaneous activity(SA); format: functional; in short: as §1
Cannabinoid receptor 1 [8] = target: T1, Cannabinoid receptor 1; experiment: The compound was tested for Ki value against rat whole brain P2 membrane preparation in absence of enzyme inhibitor PMSF; in short: as §2
Mus musculus [9] = experiment: The compound tested in vivo for ring immobility (RI)a; format: functional; in short: as §3

Compound: CCCCC/C=C\C/C=C\C/C=C\C/C=C\CCCNC(=O)OC(C)C
- Activity (Mus musculus [1]): 35%
- Activity (Mus musculus [2]): 3%
- Ki (Cannabinoid receptor 1 [3]): 1230 nM

Compound: CCCCC/C=C\C/C=C\C/C=C\C/C=C\CCCNC(=O)OCC
- Activity (Mus musculus [1]): 36%
- Activity (Mus musculus [2]): 5%
- Ki (Cannabinoid receptor 1 [3]): 218 nM

Compound: CCCCC/C=C\C/C=C\C/C=C\C/C=C\CCCNC(=O)NCCOC
- Activity (Mus musculus [1]): 69%
- Activity (Mus musculus [2]): 32%
- ED50 (Mus musculus [4]): 3 mg/kg
- Ki (Cannabinoid receptor 1 [3]): 746 nM

Compound: CCCCC/C=C\C/C=C\C/C=C\C/C=C\CCCCOC(C)CC (stereo not given)
- Ki (Cannabinoid receptor 1 [3]): 1310 nM

Compound: CCCCC/C=C\C/C=C\C/C=C\C/C=C\CCCNC(=O)OCCF
- Activity (Mus musculus [1]): 18%
- Activity (Mus musculus [2]): 20%
- Ki (Cannabinoid receptor 1 [3]): 331 nM

Compound: CCCCC/C=C\C/C=C\C/C=C\C/C=C\CCCCOC(=O)NCCC
- Ki (Cannabinoid receptor 1 [3]): 471 nM

Compound: CCCCC/C=C\C/C=C\C/C=C\C/C=C\CCCCOCCCC
- Ki (Cannabinoid receptor 1 [3]): 1710 nM

Compound: CCCCC/C=C\C/C=C\C/C=C\C/C=C\CCCNC(=O)NCC
- ED50 (Mus musculus [5]): 16.2 mg/kg
- ED50 (Mus musculus [6]): 3.3 mg/kg
- ED50 (Mus musculus [7]): 2.8 mg/kg
- ED50 (Mus musculus [4]): 19.9 mg/kg
- Ki (Cannabinoid receptor 1 [3]): 156 nM

Compound: CCCCC/C=C\C/C=C\C/C=C\C/C=C\CCCNC(=O)NCCC
- ED50 (Mus musculus [5]): 3.4 mg/kg
- ED50 (Mus musculus [6]): 8.9 mg/kg
- ED50 (Mus musculus [7]): 7.2 mg/kg
- ED50 (Mus musculus [4]): 5.4 mg/kg
- Ki (Cannabinoid receptor 1 [3]): 91 nM
- Ki (Cannabinoid receptor 1 [8]): 170 nM

Compound: C=CCOCCCC/C=C\C/C=C\C/C=C\C/C=C\CCCCC
- Ki (Cannabinoid receptor 1 [3]): 1170 nM

Compound: CCCCC/C=C\C/C=C\C/C=C\C/C=C\CCCCOC(=O)NC(C)C
- Ki (Cannabinoid receptor 1 [3]): 995 nM

Compound: CCCCC/C=C\C/C=C\C/C=C\C/C=C\CCCNC(=O)NCCF
- ED50 (Mus musculus [5]): 0.85 mg/kg
- ED50 (Mus musculus [6]): 6.4 mg/kg
- ED50 (Mus musculus [7]): 3.5 mg/kg
- ED50 (Mus musculus [9]): 4.48 mg/kg
- Ki (Cannabinoid receptor 1 [3]): 55 nM
- Ki (Cannabinoid receptor 1 [8]): 52 nM

Compound: CCCCC/C=C\C/C=C\C/C=C\C/C=C\CCCCOCCC
- Ki (Cannabinoid receptor 1 [3]): 1080 nM

Compound: CCCCC/C=C\C/C=C\C/C=C\C/C=C\CCCNC(=O)NC(C)C
- ED50 (Mus musculus [5]): 1.28 mg/kg
- ED50 (Mus musculus [6]): 2.4 mg/kg
- ED50 (Mus musculus [7]): 5.8 mg/kg
- ED50 (Mus musculus [4]): 38 mg/kg
- Ki (Cannabinoid receptor 1 [3]): 131 nM
- Ki (Cannabinoid receptor 1 [8]): 204 nM

Compound: CCCCC/C=C\C/C=C\C/C=C\C/C=C\CCCCOCCO
- Ki (Cannabinoid receptor 1 [3]): 797 nM

Compound: CCCCC/C=C\C/C=C\C/C=C\C/C=C\CCCCOCC1CC1
- Ki (Cannabinoid receptor 1 [3]): 578 nM

Compound: CCCCC/C=C\C/C=C\C/C=C\C/C=C\CCCNC(=O)NC
- ED50 (Mus musculus [5]): 2.2 mg/kg
- ED50 (Mus musculus [6]): 12.3 mg/kg
- ED50 (Mus musculus [7]): 9.9 mg/kg
- ED50 (Mus musculus [4]): 4.51 mg/kg
- Ki (Cannabinoid receptor 1 [3]): 436 nM

Compound: CCCCC/C=C\C/C=C\C/C=C\C/C=C\CCCCOC(C)C
- Ki (Cannabinoid receptor 1 [3]): 871 nM

Compound: C#CCOCCCC/C=C\C/C=C\C/C=C\C/C=C\CCCCC
- Ki (Cannabinoid receptor 1 [3]): 1580 nM

Compound: CCCCC/C=C\C/C=C\C/C=C\C/C=C\CCCCOC
- Ki (Cannabinoid receptor 1 [3]): 4260 nM

Compound: CCCCC/C=C\C/C=C\C/C=C\C/C=C\CCCCOCCF
- Ki (Cannabinoid receptor 1 [3]): 885 nM

Compound: CCCCC/C=C\C/C=C\C/C=C\C/C=C\CCCCOC(=O)NCC
- Ki (Cannabinoid receptor 1 [3]): 2200 nM

Compound: CCCCC/C=C\C/C=C\C/C=C\C/C=C\CCCCOCC
- Ki (Cannabinoid receptor 1 [3]): 2200 nM

Compound: CCCCC/C=C\C/C=C\C/C=C\C/C=C\CCCCOCC(C)C
- Ki (Cannabinoid receptor 1 [3]): 2480 nM

Compound: CCCCC/C=C\C/C=C\C/C=C\C/C=C\CCCNC(=O)NCCO
- ED50 (Mus musculus [5]): 2.6 mg/kg
- ED50 (Mus musculus [6]): 4 mg/kg
- ED50 (Mus musculus [7]): 3.1 mg/kg
- ED50 (Mus musculus [4]): 3.9 mg/kg
- Ki (Cannabinoid receptor 1 [3]): 347 nM

Compound: CCCCC/C=C\C/C=C\C/C=C\C/C=C\CCCNC(=O)NCC(C)C
- Activity (Mus musculus [1]): 59%
- Activity (Mus musculus [2]): 26%
- Ki (Cannabinoid receptor 1 [3]): 335 nM

Compound: CCCCC/C=C\C/C=C\C/C=C\C/C=C\CCCC(=O)NCCO [ANANDAMIDE]
- ED50 (Mus musculus [6]): 6.2 mg/kg
